Published values from different studies.
Lines come from different studies, so protocols differ.
Target: Tyrosine-protein kinase TXK (TXK, Homo sapiens, UniProt P42681)
Residues used in one study (P42681 1-527): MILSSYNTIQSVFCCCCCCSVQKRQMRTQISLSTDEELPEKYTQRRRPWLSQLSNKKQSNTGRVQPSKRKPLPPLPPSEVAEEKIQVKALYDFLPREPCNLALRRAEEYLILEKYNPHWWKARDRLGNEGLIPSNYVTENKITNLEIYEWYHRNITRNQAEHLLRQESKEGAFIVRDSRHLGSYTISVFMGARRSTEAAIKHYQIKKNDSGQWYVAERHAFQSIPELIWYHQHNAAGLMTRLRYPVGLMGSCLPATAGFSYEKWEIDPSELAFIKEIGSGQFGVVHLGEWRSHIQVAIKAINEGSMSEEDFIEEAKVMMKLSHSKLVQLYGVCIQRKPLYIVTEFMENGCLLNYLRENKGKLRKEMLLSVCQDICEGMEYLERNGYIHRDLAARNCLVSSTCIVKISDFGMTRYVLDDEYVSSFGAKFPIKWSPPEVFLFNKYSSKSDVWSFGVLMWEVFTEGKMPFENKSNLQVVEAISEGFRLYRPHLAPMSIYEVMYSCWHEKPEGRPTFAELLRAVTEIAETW

SMILES | observed | technique | concentration | remaining binding
COc1cnc(Nc2cccc(S(N)(=O)=O)c2)nc1N1CCN(c2ccccc2)C(=O)C1 | binding | competition with immobilised ligand | 1 µM | 100%
CC1CCCN1c1nccc(-c2cnn3ncccc23)n1 (stereo not shown) | binding |  | 1 µM | 100%
O=C(NCCCN1CCOCC1)c1ccc(Nc2nccc(-c3cc4ccccc4s3)n2)cc1 | binding | competition with immobilised ligand | 1 µM | 86%
CCS(=O)(=O)c1cc2cc(C[C@@](O)(CC(C)(C)c3ccc(F)cc3C(N)=O)C(F)(F)F)[nH]c2cn1 | cell-free assay | competition with immobilised ligand | 1 µM | 97%
Cc1cnn2ncc(-c3ccnc(N(C)C)n3)c2c1 | binding |  | 1 µM | 100%
C[C@H](NC(=O)c1cnc2n1[C@](C)(Cc1ccc(C#N)cc1)C(=O)N2c1cc(Cl)c(F)c(Cl)c1)C(=O)NC1(c2ccccn2)CC1 | binding | competition with immobilised ligand | 1 µM | 90%
O=C(NCC1CCOCC1)c1n[nH]cc1NC(=O)c1c(F)cccc1F | binding | competition with immobilised ligand | 1 µM | 100%
O=C(NCCCN1CCOCC1)c1ccc(Nc2ncc(Cl)c(-c3ccc(Cl)s3)n2)cc1 | binding | competition with immobilised ligand | 1 µM | 99%
Cc1cc(-n2nc(Cc3cc(F)cc(C(F)(F)F)c3)nc2C)ccc1C(N)=O | binding | competition with immobilised ligand | 1 µM | 84%
CCN1CCN(Cc2ccc(C(=O)Nc3ccc(C)c(Oc4ccc5c(c4)CC(=O)N5)c3)cc2C(F)(F)F)CC1 | binding | competition with immobilised ligand | 1 µM | 100%
COc1ccnn2ncc(-c3ccnc(N(C)C)n3)c12 | binding |  | 1 µM | 100%
CNC(=O)[C@@H]1CC[C@@H](n2c(-c3ccc4cnccc4c3)nc3ccc(C(=O)NCc4cccc(C(N)=O)c4)cc32)C1 | binding | competition with immobilised ligand | 1 µM | 100%
C=CC(=O)N1CCC(C(=O)NCC(=O)N2CCN(c3nc(-c4cnc(N)nc4C(F)F)nc(N4CCOCC4)n3)CC2)CC1 | binding | competition with immobilised ligand | 1 µM | 100%
C[C@H]1CCN(c2nccc(-c3cnn4ncccc34)n2)C1 | binding |  | 1 µM | 90%
CCc1ccccc1C(=O)Nc1n[nH]c2c(C)c(F)c(C3C(C#N)=C(C)N(C)C(C)=C3C#N)cc12 | binding | competition with immobilised ligand | 1 µM | 84%
Cc1cnc(Nc2ccc(C(=O)N3CCC(N4CCCC4)CC3)cc2)nc1-c1cc2ccccc2s1 | binding | competition with immobilised ligand | 1 µM | 59%
CC(=O)c1c(NS(C)(=O)=O)c2cc(-c3ccc(Cl)cc3)c(-c3ccc(Cl)cc3Cl)nc2n(C)c1=O | cell-free assay | competition with immobilised ligand | 1 µM | 100%
FC(F)(F)Oc1cccc(-c2cnc3ccc(-c4ccncc4)nn23)c1 | binding | competition with immobilised ligand | 5 µM | 55%
Cn1nc(C(F)(F)F)cc1-c1cnc(N2CCc3cc(S(=O)(=O)Nc4c(F)cc(Cl)cc4F)cc(N4CCCC4=O)c32)nc1 | binding | competition with immobilised ligand | 1 µM | 100%
N[C@@H]1CCN(c2nccc(-c3cnn4ncccc34)n2)C1 | binding |  | 1 µM | 100%
C[C@@H](c1cccc(C#N)c1)n1cc(Cl)cc(C(N)=O)c1=N | binding | competition with immobilised ligand | 1 µM | 68%
F[C@@H]1CCN(c2nccc(-c3cnn4ncccc34)n2)C1 | binding |  | 1 µM | 73%
